Converted amounts (≈) assume the structure as drawn.
How the values were obtained:
Assay type in all cases: functional
Streptococcus pneumoniae [1] = test: Antimicrobial activity against Streptococcus pneumoniae RCMB 010010 assessed as inhibition zone at 5 mg/ml after 24 hrs; details: RCMB 010010, 24 h, read-out: IZ
Method in brief: (§1)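 Agar diffusion on nutrient agar seeded with 10^6 CFU/mL bacteria. Filter-paper disks were loaded with 100 µL of a 5 mg/mL compound solution in DMF, with a DMF-only control. Incubation was 37 °C for 24 h. Inhibition zone in mm (mean ± SD, triplicate plates) was measured beyond the 6 mm diameter.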

Streptococcus pneumoniae [2] = test: Antimicrobial activity against Streptococcus pneumoniae RCMB 010010 assessed as absence of turbidity after 24 hrs; details: RCMB 010010, 24 h
Method in brief: (§2)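 Broth microdilution in Müller–Hinton broth. DMF stocks at 1000 µg/mL were diluted in broth to give twofold serial dilutions over 500–0.007 µg/mL. Bacterial inoculum was about 10^6 CFU/mL in 96-well plates, sealed and incubated at 37 °C for 24 h in a humid chamber. MIC was taken as the lowest concentration with no visible turbidity. DMF and uninoculated-medium controls were included. Only compounds giving zones >10 mm were tested.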

Bacillus subtilis [3] = test: Antimicrobial activity against Bacillis subtilis RCMB 010067 assessed as inhibition zone at 5 mg/ml after 24 hrs; details: RCMB 010067, 24 h, read-out: IZ; method in brief: as §1
Bacillus subtilis [4] = test: Antimicrobial activity against Bacillis subtilis RCMB 010067 assessed as absence of turbidity after 24 hrs; details: RCMB 010067, 24 h; method in brief: as §2
[5] = system: Staphylococcus epidermidis; test: Antimicrobial activity against Staphylococcus epidermidis RCMB 010024 assessed as inhibition zone at 5 mg/ml after 24 hrs; details: RCMB 010024, 24 h, read-out: IZ; method in brief: as §1
[6] = system: Staphylococcus epidermidis; test: Antimicrobial activity against Staphylococcus epidermidis RCMB 010024 assessed as absence of turbidity after 24 hrs; details: RCMB 010024, 24 h; method in brief: as §2
Escherichia coli [7] = test: Antimicrobial activity against Escherichia coli RCMB 010052 assessed as inhibition zone at 5 mg/ml after 24 hrs; details: RCMB 010052, 24 h, read-out: IZ; method in brief: as §1
Escherichia coli [8] = test: Antimicrobial activity against Escherichia coli RCMB 010052 assessed as absence of turbidity after 24 hrs; details: RCMB 010052, 24 h; method in brief: as §2
Proteus vulgaris [9] = test: Antimicrobial activity against Proteus vulgaris RCMB 010085 assessed as inhibition zone at 5 mg/ml after 24 hrs; details: RCMB 010085, 24 h, read-out: IZ; method in brief: as §1
Proteus vulgaris [10] = test: Antimicrobial activity against Proteus vulgaris RCMB 010085 assessed as absence of turbidity after 24 hrs; details: RCMB 010085, 24 h; method in brief: as §2
Klebsiella pneumoniae [11] = test: Antimicrobial activity against Klebsiella pneumoniae RCMB 010093 assessed as inhibition zone at 5 mg/ml after 24 hrs; details: RCMB 010093, 24 h, read-out: IZ; method in brief: as §1
Klebsiella pneumoniae [12] = test: Antimicrobial activity against Klebsiella pneumoniae RCMB 010093 assessed as absence of turbidity after 24 hrs; details: RCMB 010093, 24 h; method in brief: as §2
Aspergillus fumigatus [13] = test: Antifungal activity against Aspergillus fumigatus RCMB 02568 assessed as inhibition zone at 5 mg/ml after 48 hrs; details: RCMB 02568, 48 h, read-out: IZ
Method in brief: (§3)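 Disk diffusion on nutrient agar seeded with 10^4 CFU/mL fungus. Sterile filter-paper disks carried 100 µL of a 5 mg/mL DMF solution, and DMF alone served as control. Plates were incubated at 25 °C for 48 h. Mean inhibition zone in mm ± SD was read beyond the 6 mm diameter, in triplicate.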

Aspergillus fumigatus [14] = test: Antifungal activity against Aspergillus fumigatus RCMB 02568 assessed as absence of turbidity after 48 hrs; details: RCMB 02568, 48 h
Method in brief: as §2, with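 “Sabouraud liquid medium.” for “Müller–Hinton broth.”, “Fungal” for “Bacterial”, “10^4” for “10^6”, “25” for “37”, “48” for “24”, “included.” for “included. Only compounds giving zones >10 mm were tested.”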

[15] = system: Syncephalastrum racemosum; test: Antifungal activity against Syncephalastrum racemosum RCMB 05922 assessed as inhibition zone at 5 mg/ml after 48 hrs; details: RCMB 05922, 48 h, read-out: IZ
[16] = system: Syncephalastrum racemosum; test: Antifungal activity against Syncephalastrum racemosum RCMB 05922 assessed as absence of turbidity after 48 hrs; details: RCMB 05922, 48 h
Geotrichum candidum [17] = test: Antifungal activity against Geotrichum candidum RCMB 05097 assessed as inhibition zone at 5 mg/ml after 48 hrs; details: RCMB 05097, 48 h, read-out: IZ; method in brief: as §3
Geotrichum candidum [18] = test: Antifungal activity against Geotrichum candidum RCMB 05097 assessed as absence of turbidity after 48 hrs; details: RCMB 05097, 48 h
Method in brief: as §2, with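 “Sabouraud liquid medium.” for “Müller–Hinton broth.”, “Fungal” for “Bacterial”, “10^4” for “10^6”, “25” for “37”, “48” for “24”, “included.” for “included. Only compounds giving zones >10 mm were tested.”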

Row | Compound | zone of inhibition at 5000 µg/mL (Streptococcus pneumoniae [1]) [mm] | MIC (Streptococcus pneumoniae [2]) [µg/mL] | zone of inhibition at 5000 µg/mL (Bacillus subtilis [3]) [mm] | MIC (Bacillus subtilis [4]) [µg/mL] | zone of inhibition at 5000 µg/mL [5] [mm] | MIC [6] [µg/mL] | zone of inhibition at 5000 µg/mL (Escherichia coli [7]) [mm] | MIC (Escherichia coli [8]) [µg/mL] | zone of inhibition at 5000 µg/mL (Proteus vulgaris [9]) [mm] | MIC (Proteus vulgaris [10]) [µg/mL] | zone of inhibition at 5000 µg/mL (Klebsiella pneumoniae [11]) [mm] | MIC (Klebsiella pneumoniae [12]) [µg/mL] | zone of inhibition at 5000 µg/mL (Aspergillus fumigatus [13]) [mm] | MIC (Aspergillus fumigatus [14]) [µg/mL] | zone of inhibition at 5000 µg/mL [15] [mm] | MIC [16] [µg/mL] | zone of inhibition at 5000 µg/mL (Geotrichum candidum [17]) [mm] | MIC (Geotrichum candidum [18]) [µg/mL]
1 | COc1ccc(-c2[nH]nc(N)c2C(=O)Nc2ccc(S(=O)(=O)Nc3onc(C)c3C)cc2)cc1 | 22 | 0.49 (≈ 1.02 µM) | 20.4 | 1.95 (≈ 4.04 µM) | 18.9 | 3.9 (≈ 8.08 µM) | 17.8 | 7.81 (≈ 16.2 µM) | 19.6 | 1.95 (≈ 4.04 µM) | 17.1 | 15.6 (≈ 32.4 µM) | 26.1 | 0.03 (≈ 0.0622 µM) | 24.4 | 0.12 (≈ 0.249 µM) | 13.6 | 125 (≈ 259 µM)
2 | Cc1noc(NS(=O)(=O)c2ccc(NC(=O)/C(C#N)=C/c3ccc(Cl)cc3)cc2)c1C | 20.3 | 0.98 (≈ 2.14 µM) | 25.6 | 0.03 (≈ 0.0657 µM) | 22.3 | 0.49 (≈ 1.07 µM) | 22.1 | 0.49 (≈ 1.07 µM) | 19.2 | 3.9 (≈ 8.54 µM) | 23.9 | 0.06 (≈ 0.131 µM) | 20.3 | 0.98 (≈ 2.14 µM) | 21.6 | 0.98 (≈ 2.14 µM) | 24.6 | 0.12 (≈ 0.263 µM)

Reference: ChEMBL document CHEMBL3351454, “Design, synthesis, antimicrobial evaluation and molecular docking studies of some new thiophene, pyrazole and pyridone derivatives bearing sulfisoxazole moiety” (2014)
